ChEMBL document CHEMBL1821604, “Anticancer activity and cDNA microarray studies of a (RS)-1,2,3,5-tetrahydro-4,1-benzoxazepine-3-yl]-6-chloro-9H-purine, and an acyclic (RS)-O,N-acetalic 6-chloro-7H-purine” (Eur J Med Chem, 2011)

Tests used:
Format in all cases: functional
[1] = test system: HT-29; assay: Upregulation of COL3A1 gene expression in human HT-29 cells at IC50 after 48 hrs by cDNA microarray technique relative to control
[2] = test system: MCF7; assay: Down regulation of FLJ37562 gene expression in human MCF7 cells at IC50 after 48 hrs by cDNA microarray technique relative to control
Method in brief: (§1)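 Cells (8 × 10⁶) were cultured in DMEM with 10% heat-inactivated FBS at 37 °C under 5% CO₂. They were exposed for 48 h to compound at its IC₅₀, with DMSO-treated parallel cultures as controls (final DMSO ≤0.1% v/v). Total RNA was isolated by trizol/chloroform phase separation, RNeasy column cleanup and on-column DNase, then quantified by OD260/OD280. Expression was profiled by cDNA microarray relative to control.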

[3] = test system: HT-29; assay: Upregulation of C20orf40 gene expression in human HT-29 cells at IC50 after 48 hrs by cDNA microarray technique relative to control
[4] = test system: MCF7; assay: Down regulation of ENST00000295859 gene expression in human MCF7 cells at IC50 after 48 hrs by cDNA microarray technique relative to control; method in brief: as §1
[5] = test system: MCF7; assay: Down regulation of ZNF336 gene expression in human MCF7 cells at IC50 after 48 hrs by cDNA microarray technique relative to control
[6] = test system: MCF7; assay: Down regulation of PGLYRP4 gene expression in human MCF7 cells at IC50 after 48 hrs by cDNA microarray technique relative to control
[7] = test system: MCF7; assay: Down regulation of AF147723 gene expression in human MCF7 cells at IC50 after 48 hrs by cDNA microarray technique relative to control
Method in brief: (§2)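 8 × 10⁶ cells exposed 48 h to compound at its IC50 concentration; total RNA isolated with trizol/chloroform and RNeasy columns including on-column DNase step; RNA quantified by OD 260/280; DMSO-treated cultures as control.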

[8] = test system: HT-29; assay: Down regulation of ALB gene expression in human HT-29 cells at IC50 after 48 hrs by cDNA microarray technique relative to control; method in brief: as §2
[9] = test system: HT-29; assay: Down regulation of LOC144448 gene expression in human HT-29 cells at IC50 after 48 hrs by cDNA microarray technique relative to control
[10] = test system: MCF7; assay: Upregulation of PTPNS1 gene expression in human MCF7 cells at IC50 after 48 hrs by cDNA microarray technique relative to control
[11] = test system: MCF7; assay: Upregulation of HOXB2 gene expression in human MCF7 cells at IC50 after 48 hrs by cDNA microarray technique relative to control
[12] = test system: MCF7; assay: Upregulation of ROS1 gene expression in human MCF7 cells at IC50 after 48 hrs by cDNA microarray technique relative to control
[13] = test system: MCF7; assay: Upregulation of PPIL4 gene expression in human MCF7 cells at IC50 after 48 hrs by cDNA microarray technique relative to control
[14] = test system: MCF7; assay: Upregulation of HMGCS2 gene expression in human MCF7 cells at IC50 after 48 hrs by cDNA microarray technique relative to control
[15] = test system: MCF7; assay: Upregulation of LCN12 gene expression in human MCF7 cells at IC50 after 48 hrs by cDNA microarray technique relative to control
[16] = test system: MCF7; assay: Upregulation of KIAA1277 gene expression in human MCF7 cells at IC50 after 48 hrs by cDNA microarray technique relative to control
[17] = test system: MCF7; assay: Upregulation of FGD3 gene expression in human MCF7 cells at IC50 after 48 hrs by cDNA microarray technique relative to control
[18] = test system: MCF7; assay: Upregulation of CRTAM gene expression in human MCF7 cells at IC50 after 48 hrs by cDNA microarray technique relative to control
[19] = test system: MCF7; assay: Upregulation of CR595826 gene expression in human MCF7 cells at IC50 after 48 hrs by cDNA microarray technique relative to control
[20] = test system: MCF7; assay: Down regulation of PCDH20 gene expression in human MCF7 cells at IC50 after 48 hrs by cDNA microarray technique relative to control
[21] = test system: MCF7; assay: Down regulation of RAC2 gene expression in human MCF7 cells at IC50 after 48 hrs by cDNA microarray technique relative to control
[22] = test system: HT-29; assay: Down regulation of NIPSNAP3B gene expression in human HT-29 cells at IC50 after 48 hrs by cDNA microarray technique relative to control
[23] = test system: HT-29; assay: Down regulation of SLC22A1 gene expression in human HT-29 cells at IC50 after 48 hrs by cDNA microarray technique relative to control
[24] = test system: HT-29; assay: Down regulation of HUS1B gene expression in human HT-29 cells at IC50 after 48 hrs by cDNA microarray technique relative to control; method in brief: as §1
[25] = test system: HT-29; assay: Down regulation of HIRA gene expression in human HT-29 cells at IC50 after 48 hrs by cDNA microarray technique relative to control; method in brief: as §1
[26] = test system: HT-29; assay: Down regulation of ACCN5 gene expression in human HT-29 cells at IC50 after 48 hrs by cDNA microarray technique relative to control; method in brief: as §2
[27] = test system: MCF7; assay: Upregulation of CITED1 gene expression in human MCF7 cells at IC50 after 48 hrs by cDNA microarray technique relative to control
[28] = test system: MCF7; assay: Down regulation of TDGF1 gene expression in human MCF7 cells at IC50 after 48 hrs by cDNA microarray technique relative to control
[29] = test system: MCF7; assay: Down regulation of SPINK2 gene expression in human MCF7 cells at IC50 after 48 hrs by cDNA microarray technique relative to control
[30] = test system: MCF7; assay: Down regulation of LTBP2 gene expression in human MCF7 cells at IC50 after 48 hrs by cDNA microarray technique relative to control
[31] = test system: MCF7; assay: Down regulation of CNIH3 gene expression in human MCF7 cells at IC50 after 48 hrs by cDNA microarray technique relative to control; method in brief: as §2
[32] = test system: HT-29; assay: Upregulation of TP53INP1 gene expression in human HT-29 cells at IC50 after 48 hrs by cDNA microarray technique relative to control
[33] = test system: HT-29; assay: Upregulation of UNC5B gene expression in human HT-29 cells at IC50 after 48 hrs by cDNA microarray technique relative to control
[34] = test system: HT-29; assay: Upregulation of EGLN3 gene expression in human HT-29 cells at IC50 after 48 hrs by cDNA microarray technique relative to control
[35] = test system: HT-29; assay: Down regulation of MGC2654 gene expression in human HT-29 cells at IC50 after 48 hrs by cDNA microarray technique relative to control
[36] = test system: HT-29; assay: Down regulation of VPS18 gene expression in human HT-29 cells at IC50 after 48 hrs by cDNA microarray technique relative to control
[37] = test system: HT-29; assay: Down regulation of LIR9 gene expression in human HT-29 cells at IC50 after 48 hrs by cDNA microarray technique relative to control; method in brief: as §1
[38] = test system: HT-29; assay: Down regulation of PRKCABP gene expression in human HT-29 cells at IC50 after 48 hrs by cDNA microarray technique relative to control

## COC(CN(c1ccccc1CO)S(=O)(=O)c1ccccc1[N+](=O)[O-])n1cnc2ncnc(Cl)c21 (racemic)
[1]
  fold change (FC): 4.72
[2]
  fold change (FC): -2.08
[3]
  fold change (FC): 2.56
[4]
  fold change (FC): -2.27
[5]
  fold change (FC): -2.45
[6]
  fold change (FC): -2.45
[7]
  fold change (FC): -2.66
[8]
  fold change (FC): -2.32
[9]
  fold change (FC): -2.45
[10]
  fold change (FC): 2.89
[11]
  fold change (FC): 2.74
[12]
  fold change (FC): 2.59
[13]
  fold change (FC): 2.4
[14]
  fold change (FC): 2.39
[15]
  fold change (FC): 2.24
[16]
  fold change (FC): 2.21
[17]
  fold change (FC): 2.16
[18]
  fold change (FC): 2.09
[19]
  fold change (FC): 2.04
[20]
  fold change (FC): -2.01
[21]
  fold change (FC): -2.29

## O=C(OCC1c2ccccc2-c2ccccc21)N1CC(n2cnc3c(Cl)ncnc32)OCc2ccccc21 (racemic)
[22]
  fold change (FC): -2.21
[23]
  fold change (FC): -2.27
[24]
  fold change (FC): -2.3
[25]
  fold change (FC): -2.35
[26]
  fold change (FC): -2.98
[27]
  fold change (FC): 2.73
[28]
  fold change (FC): -3
[29]
  fold change (FC): -3.01
[30]
  fold change (FC): -3.28
[31]
  fold change (FC): -3.32
[32]
  fold change (FC): 2.58
[33]
  fold change (FC): 2.42
[34]
  fold change (FC): 2.14
[35]
  fold change (FC): -2.02
[36]
  fold change (FC): -2.04
[37]
  fold change (FC): -2.08
[38]
  fold change (FC): -2.13
